ChEMBL document CHEMBL3860031, “Design, synthesis and antitrypanosomal activity of some nitrofurazone 1,2,4-triazolic bioisosteric analogues” (Eur J Med Chem, 2016)
pEC50: −log10 of the molar value.

Tests used:
[1] = Selectivity index, ratio of CC50 for human U2OS cells infected with amastigote stage of Trypanosoma cruzi Y to EC50 for amastigote stage of Trypanosoma cruzi Y; format: toxicity, cell-based; details: U2OS cells infected with Trypanosoma cruzi Y amastigotes, read-out: Ratio CC50/EC50
Outline: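 S.I. = CC50/EC50 from the infected U2OS high-content assay. When CC50 could not be calculated, S.I. = highest tested concentration/EC50.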

Trypanosoma cruzi = assay: Antitrypanosomal activity against amastigote stage of Trypanosoma cruzi Y infected in human U2OS cells after 96 hrs by Draq5 staining-based high content screening assay; format: functional, cell-based
Outline: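 U2OS cells (700/well, high glucose DMEM + 10% heat-inactivated FBS) seeded and incubated 24 h at 37 °C/5% CO2. Infected next day with 2800 Y strain trypomastigotes from LLC-MK2 cultures in low glucose DMEM + 2% FBS. Compounds added on day 3 as 15-point 2-fold dilutions, 1% DMSO final, top 200 µM. After 96 h, fixed in 4% paraformaldehyde, 5 µM Draq5 stain, imaged. Infection ratio normalized to infected/uninfected DMSO controls. EC50 from sigmoidal variable-slope fit. Duplicate wells, three independent experiments.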

[2] = Cytotoxicity against non-infected human U2OS cells assessed as decrease in number of cells after 96 hrs by Draq5 staining-based high content screening assay; format: toxicity, cell-based
Outline: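 Separate plate with non-infected U2OS cells (700/well, DMEM + 10% FBS) and compounds in 15-point 2-fold dilutions, top 200 µM, 1% DMSO final. After 96 h, fixed with 4% paraformaldehyde, stained with 5 µM Draq5, cells counted by imaging. CC50 from sigmoidal variable-slope curve fitting.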

[3] = Cytotoxicity against human U2OS cells infected with amastigote stage of Trypanosoma cruzi Y assessed as decrease in number of cells after 96 hrs by Draq5 staining-based high content screening assay; format: toxicity, cell-based; details: U2OS cells infected with Trypanosoma cruzi Y amastigotes
Outline: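 Run on the same infected U2OS plates as the antiparasitic read (700 cells/well, 2800 Y strain trypomastigotes, compounds from day 3, 15-point 2-fold dilutions, top 200 µM, 1% DMSO final). Cells fixed after 96 h with 4% paraformaldehyde and stained with 5 µM Draq5. Total cell count compared with DMSO-treated infected controls. CC50 = concentration giving 50% cell number, from sigmoidal variable-slope fit. Three independent experiments.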

Row | SMILES | selectivity ratio [1] | pEC50 (Trypanosoma cruzi) | Emax (Trypanosoma cruzi) [%] | Activity [2] | CC50 at 96 h [3] [µM]
1 | O=C(Cn1cncn1)c1ccc(F)cc1F | > 1.4 | 3.84 | 68.7 | Non-Toxic | 
2 | O=C(Cn1cnc([N+](=O)[O-])n1)c1ccc(F)cc1F | > 36 | 5.26 | 87 | Non-Toxic | 
3 | NC(=O)NN=C(Cn1cnc([N+](=O)[O-])n1)c1ccc(F)cc1F | > 2 | 3.99 | 95.2 | Non-Toxic | 
4 | NC(=O)NN=C(Cn1cncn1)c1ccc(F)cc1F | > 3.1 | 4.20 | 96.6 | Non-Toxic | 
5 | NC(=S)NN=C(Cn1cnc([N+](=O)[O-])n1)c1ccc(F)cc1F | > 9.27 | 4.67 | 92.8 | Non-Toxic | 
6 | NC(=S)NN=C(Cn1cncn1)c1ccc(F)cc1F | > 13 | 4.81 | 95.2 | Non-Toxic | 
7 | O=C(Cn1ccnc1[N+](=O)[O-])NCc1ccccc1 [BENZNIDAZOLE] | > 101 | 5.40 | 104 |  | 
8 | CC1CS(=O)(=O)CCN1/N=C/c1ccc([N+](=O)[O-])o1 (stereo unspecified) [NIFURTIMOX] | 78.9 | 6.47 | 102 |  | 26.8
